High-throughput results as filed in PubChem BioAssay.
Only some compounds are listed: those with a hit (about 9.3% of all), similar ones and a draw of the others.
Ecoli tolC: growth inhibitors of E. coli tolC mutant, primary screen, strain BW25113 ΔtolC::kan, 384-well. OD615. growth inhibition, % at 10 µM (by protocol). 65,000 compounds, 2.2% hits. AID 573, 2007;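 active = growth inhibition at or above a cutoff equal to the mean over every tested compound plus 3 SD, cut at about 60% in these data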;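 also: growth measured after 20 h incubation at 37 °C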
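Test system: tolC-deleted E. coli BW25113; medium: LB with kanamycin 50 µg/mL; compound: single-point testing at 10 µM; incubation: 20 h compound exposure of bacteria at 37 °C; signal: OD at 615 nm; evaluation: growth inhibition in percent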
E coli WT exp: growth inhibitors of wild-type E. coli, primary screen, strain BW25113, expanded library, OD600; 98,000 compounds, 0.15% hits; AID 710, 2007; OD600 absorbance; growth inhibition, % at 100 µM;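 active = growth inhibition above about 50% at one test dose, limit read from the data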;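 also: growth measured after 20 h incubation at 37 °C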
PostGolgi ctrl: growth inhibition of yeast control strain, primary screen, counter-screen for post-Golgi transport modulator project; efflux-deficient yeast background strain, growth absorbance A615, 16 h; inhibition, % at 10 µM; 98,000 compounds, 5% hits; AID 738, 2007
PostGolgi yeast: phenotypic screen on post-Golgi transport, primary screen; post-Golgi transport phenotypic cell assay; 98,000 compounds, 0.9% hits; inhibition, % at 10 µM; AID 739, 2007;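 also: yeast cells grown in 1536-well plates; yeast grown about 18 h at 30C before absorbance read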
D1 mod: D1 CRE-luciferase signal change, two-sided – cell-based, HEK293 D1, dopamine EC30, D1 allosteric modulator project, primary screen; D(1A) dopamine receptor (Homo sapiens), P21728; dopamine EC30 potentiation; actives deviate in either direction; B-score at 10 µM; 58,000 compounds, 5.9% hits; AID 641, 2007;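 active = luminescence count or its row- and column-corrected plate score outside the 99.7% band of the plate's sample wells, on either side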
DAT uptake mod: changed hDAT dopamine uptake under cocaine IC80, either direction, primary screen, cocaine antagonist project, cell-based, LLC-PK1 hDAT, [14C]-dopamine uptake, MLSMR; B-score at 10 µM; 110,000 compounds, 1.3% hits; LLC-PK1 hDAT cells, [14C]-dopamine uptake with cocaine IC80; actives deviate in either direction; Sodium-dependent dopamine transporter (Homo sapiens), Q01959; AID 449768, 2010;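 active = Z score or B-score, a plate-position-corrected score, falls beyond the plate's 99.7% confidence bounds, in either direction; inactive = both scores lie inside the 99.7% bounds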;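 also: scored against the spread of the other compound wells on the same plate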
Target sequence (Q01959 whole entry, looked up): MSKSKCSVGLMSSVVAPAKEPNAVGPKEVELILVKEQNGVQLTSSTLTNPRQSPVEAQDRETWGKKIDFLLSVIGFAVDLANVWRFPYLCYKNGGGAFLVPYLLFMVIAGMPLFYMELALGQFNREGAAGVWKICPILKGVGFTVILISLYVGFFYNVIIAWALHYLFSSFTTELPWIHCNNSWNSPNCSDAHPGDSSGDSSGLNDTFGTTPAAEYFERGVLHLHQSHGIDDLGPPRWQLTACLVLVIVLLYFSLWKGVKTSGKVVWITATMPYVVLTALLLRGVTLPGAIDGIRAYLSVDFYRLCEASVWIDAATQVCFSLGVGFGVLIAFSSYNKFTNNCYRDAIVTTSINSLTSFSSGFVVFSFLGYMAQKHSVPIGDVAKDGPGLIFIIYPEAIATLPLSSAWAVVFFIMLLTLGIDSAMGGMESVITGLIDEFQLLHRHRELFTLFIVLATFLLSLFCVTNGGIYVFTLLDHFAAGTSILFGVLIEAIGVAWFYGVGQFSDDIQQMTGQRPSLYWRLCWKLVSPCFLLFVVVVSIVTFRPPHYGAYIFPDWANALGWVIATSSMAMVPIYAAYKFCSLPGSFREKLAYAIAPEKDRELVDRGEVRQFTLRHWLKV
An asterisk follows results filed as active; / = not tested or not shown. Rule as the data show it, unless noted: active = inhibition above about 30%; inactive = the rest.

SMILES	Ecoli tolC	E coli WT exp	PostGolgi ctrl	PostGolgi yeast	D1 mod	DAT uptake mod
COc1ccc(C2=CC(c3c(C)nn(-c4ccccc4)c3Cl)n3nnnc3N2)cc1OC (configuration not stated)	32.4	-4.0	8.2	-9.3	1.96	0.429
CCN1CCN(c2ccc(NC(=O)COc3ccccc3Cl)cc2)CC1	-0.6	13.0	0.6	-0.6	-4.95*	-0.384
COCc1c(Br)c(C)[nH]c(=O)c1C#N	/	/	/	/	/	1.61*
Cc1cccc(-c2nc3ccccc3c3nncn23)c1	7.5	7.0	-2.6	0.6	14.5*	0.0702
Cc1cc(C)nc(N2CCC(C(=O)Nc3nnc(C)s3)CC2)n1	-16.3	2.0	5.0	7.0	-0.00192	-0.0125
CC(=O)N(C)c1ccc(NC(=O)c2cnn(C)c2)cc1	-8.9	-2.0	-0.6	-1.9	0.0331	-0.0218
CCOC(=O)N1CCC(NC(=O)c2cc(C(=O)Nc3ccc(OC)c(OC)c3)ccc2CO)CC1	-10.1	-5.0	-0.4	1.9	-0.204	-1.53
C/C(=N\N=C(/N)SC1CC(=O)N(c2ccc(Cl)c(Cl)c2)C1=O)c1cccs1 (configuration not stated)	/	-6.0	57.1*	101.8*	/	0.814
COc1ccc(-n2c(-c3cccc(OC)c3)nc(=S)c3c2CCCC3)cc1	/	8.0	13.8	-0.5	/	-0.0784
Cc1onc(-c2ccccc2)c1C(=O)Nc1sc2c(c1C(N)=O)CCC2	15.9	-4.0	36.5*	-2.6	1.24	0.21
CC1(c2nnc(-c3ccc(F)cc3)o2)CC(c2cccnc2)=NO1 (configuration not stated)	/	/	/	/	/	-1.49
Cc1cccc(Nc2ncccc2C(=O)NCc2cccs2)c1C	/	-15.0	33.9*	-7.5	/	1.13
Cc1sc2ncnc(OCC(=O)NCC3CCCO3)c2c1C (configuration not stated)	-23.9	1.0	-2.4	-7.5	0.618	-3.27*
CCn1c(CNc2ccc(Cl)cc2)nnc1SCc1ccccc1	/	7.0	92.5*	98.8*	/	1.77*
CC(C)n1c(SCC(=O)Nc2ccccc2)nc2c1c(=O)n(C)c(=O)n2C	/	/	/	/	/	0.642
COc1ccc(C(C(=O)NC2CCCCC2)N(Cc2cccs2)C(=O)Cc2c[nH]c3ccccc23)cc1 (configuration not stated)	/	-14.0	10.2	-5.6	/	0.673
O=S(=O)(N/N=C/c1cn(Cc2ccccc2)c2ccccc12)c1ccccc1	/	-17.0	29.3	-1.6	/	-0.0442
O=C(O)c1ccc(Br)c(S(=O)(=O)N2CCCC2)c1	-5.3	-6.0	10.1	11.9	0.506	-0.364
CCOc1cc(-c2nc3ccccn3c2NCC2CCCO2)ccc1O (configuration not stated)	-11.8	8.0	3.3	6.6	-4.11*	1.14
Cc1nnc(NC(=O)C2c3ccccc3Oc3ccccc32)s1	/	/	/	/	/	-0.702
O=c1c(Cc2ccc(F)cc2)c(O)ccn1Cc1cccc(Cl)c1	/	-1.0	8.2	-2.0	/	-1.06
O=C(c1ccc2c3c(cccc13)CC2)N1CCN(c2ncccn2)CC1	22.9	/	/	/	-0.0159	0.123
Cc1nc(SCC(=O)NCc2ccco2)c2c3c(sc2n1)CCCC3	39.7	-2.0	4.4	-5.7	/	0.0343
Cc1ccnc(NS(=O)(=O)c2ccc(NS(=O)(=O)c3ccccc3)cc2)n1	/	/	/	/	/	-0.706
CC(C)COC(=O)c1cc(=O)[nH]c2ccccc12	8.3	5.0	8.1	-19.4	1.32	-0.0753
SMILES	Ecoli tolC	E coli WT exp	PostGolgi ctrl	PostGolgi yeast	D1 mod	DAT uptake mod
O=C(CN1CCC(O)(c2ccc3c(c2)OCO3)CC1)OC1CCCCC1	-3.8	2.0	40.6*	-5.0	-0.0953	-0.369
Cc1noc(NS(=O)(=O)c2ccc(N/C=C\C(=O)c3ccc4c(c3)OCO4)cc2)c1C	/	25.0	38.0*	-6.7	/	0.172
Cc1nnc(-c2cnn(C)c2N)n1Cc1cccc(Cl)c1	/	-2.0	-1.2	8.7	/	0.872
O=C(NCCCn1ccnc1)c1ccc(Br)c(S(=O)(=O)N2CCOCC2)c1	/	-4.0	6.9	-0.3	/	-8.36*
C=CCc1ccccc1OCC(O)CN(CC)CC (configuration not stated)	/	0.0	7.6	-5.5	/	-0.256
N#Cc1c(NC(=O)CSc2nnc(-c3ccncc3)n2CC2CCCO2)sc2c1CCCC2 (configuration not stated)	1.0	0.0	24.7	13.5	1.95	2.55
CC1(C)CC(=O)C(C=NCCN2CCN(C(=O)C34CC5CC(CC(C5)C3)C4)CC2)=C(O)C1	5.3	/	/	/	0.195	-0.728
CC(C)NC(=O)c1ccccc1NC(=O)C1CCCO1 (configuration not stated)	/	4.0	7.4	-3.0	/	-0.0339
CC(NC(=O)c1ccco1)C(c1cccs1)N1CCOCC1 (configuration not stated)	-9.0	1.0	3.6	-1.3	/	0.283
Cc1cc(=O)oc2c(CN3CCCCC3)c(O)c(Cl)cc12	1.4	-6.0	-3.5	38.1*	-0.259	0.0281
Cn1c(=O)c2c(SCc3cccnc3)nc(CC(C)(C)C)nc2n(C)c1=O	97.4*	-18.0	54.0*	6.4	/	0.227
CCOC(=O)N1CCC(Nc2c(N3CCN(c4cccc(C(F)(F)F)c4)CC3)c(=O)c2=O)CC1	12.8	-10.0	5.5	4.9	-0.00102	0.678
O=C(NCc1ccc(Cl)cc1)c1ccccc1Oc1ccccc1	/	0.0	33.2*	-8.3	/	0.9
CCN(CC)S(=O)(=O)c1ccc(NC2CCCc3ccccc32)nc1 (configuration not stated)	15.7	-10.0	47.9*	4.1	0.0132	-0.921
CCCCn1c(SCC(=O)N2CCC(C)CC2)nc2cc(S(N)(=O)=O)ccc21	11.2	2.0	15.1	-5.8	-0.42	3.28*
COc1cc(-c2nc3ccccn3c2NCC2CCCO2)ccc1O (configuration not stated)	-12.6	0.0	8.3	10.4	-2.21	0.487
CCc1cc(/C(Cc2ccc3ccccc3n2)=N\O)c(O)cc1O	97.5*	17.0	12.5	-4.1	/	1.02
Cc1cc2cc(CCNC(=O)c3ccc(Br)o3)c(=O)[nH]c2cc1C	50.4	20.0	101.7*	4.1	0.405	1.73
CCOC(=O)Cc1cc(=O)[nH]c(/N=C(\N)Nc2ccc(C)cc2C)n1	/	-6.0	3.8	-4.2	/	0.181
CCN(C(=O)c1coc(=O)c2ccccc12)c1cc(OC)ccc1OC	-8.4	-7.0	37.6*	-5.4	0.373	-0.152
Clc1ccc(Nc2ncnc3ccc(Br)cc23)cc1	/	-5.0	33.1*	-2.7	/	0.209
CCc1ccc(Nc2nc(N)nc(CSc3nnnn3-c3ccccc3)n2)cc1	11.3	-9.0	36.9*	4.4	1.44	-0.729
CCn1cc(C(=O)N2CCCc3ccccc32)c2cc(OC)c(OC)cc2c1=O	3.5	-1.0	19.9	-2.5	0.177	/
